Mdm2 MdmX PPI: inhibitors of human Mdm2/MdmX interaction. inhibition, % at 8 µM. 330,000 compounds, 3% hits. O15151+Q00987. SaOS-2 split-luciferase Mdm2/MdmX complementation, luminescence;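 active = inhibition of at least 50% at 8 µM in the primary screen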
Target sequence (O15151 whole entry, looked up): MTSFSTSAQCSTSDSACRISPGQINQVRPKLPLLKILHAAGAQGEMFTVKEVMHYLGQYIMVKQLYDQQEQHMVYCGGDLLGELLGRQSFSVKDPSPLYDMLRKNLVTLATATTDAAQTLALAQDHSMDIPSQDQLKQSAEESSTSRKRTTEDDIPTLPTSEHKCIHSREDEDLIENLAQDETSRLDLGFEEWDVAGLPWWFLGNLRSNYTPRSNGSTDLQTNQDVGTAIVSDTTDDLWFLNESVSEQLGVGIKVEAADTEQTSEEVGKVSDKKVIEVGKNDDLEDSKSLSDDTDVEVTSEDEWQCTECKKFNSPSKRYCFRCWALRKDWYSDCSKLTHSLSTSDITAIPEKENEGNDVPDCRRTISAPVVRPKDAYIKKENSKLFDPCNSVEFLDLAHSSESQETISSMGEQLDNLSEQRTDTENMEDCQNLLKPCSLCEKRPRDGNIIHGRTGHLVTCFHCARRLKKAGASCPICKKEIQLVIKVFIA
Target sequence (Q00987 whole entry, looked up): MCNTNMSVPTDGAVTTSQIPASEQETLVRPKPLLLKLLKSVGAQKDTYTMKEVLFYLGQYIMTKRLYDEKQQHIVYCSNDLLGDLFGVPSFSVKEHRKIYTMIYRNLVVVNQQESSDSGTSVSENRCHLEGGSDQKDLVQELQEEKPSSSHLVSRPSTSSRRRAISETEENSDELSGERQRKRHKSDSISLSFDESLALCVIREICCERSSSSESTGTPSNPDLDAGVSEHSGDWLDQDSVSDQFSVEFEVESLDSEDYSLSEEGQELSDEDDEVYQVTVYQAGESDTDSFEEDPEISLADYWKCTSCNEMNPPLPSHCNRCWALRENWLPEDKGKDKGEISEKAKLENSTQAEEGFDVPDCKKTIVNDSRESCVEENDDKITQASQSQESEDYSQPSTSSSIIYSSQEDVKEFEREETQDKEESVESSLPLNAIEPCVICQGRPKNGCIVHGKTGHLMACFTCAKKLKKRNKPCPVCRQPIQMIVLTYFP
CSC inhib: cancer stem cell inhibition. 300,000 compounds, 1.1% hits. inhibition, % at 7.5 µM. cancer stem cell-like cells viability, luminescence. AID 2717; in the data active = inhibition above about 75%; inconclusive = no clear call, values can overlap the other calls; tested in HMLE shEcad cells
Calb FLC: affects C. albicans growth with fluconazole; C. albicans CaCi-2 (fluconazole-resistant clinical isolate) + fluconazole, Alamar Blue growth, 48 h; growth inhibition, % (concentration not given with the values); 300,000 compounds, 0.57% hits;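 active = growth inhibition above about 58% in most replicates, limit read from the data, passing the limit was not always enough; inconclusive = exactly half the replicates above a set limit; inactive = most replicates below a set limit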;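 also: all wells also contain fluconazole at 8 µg/ml as a sub-toxic cotreatment; 0% = median of DMSO wells and 100% = median of geldanamycin control wells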
SKKanGAS inh: SKKanGAS growth inhibition. S. pyogenes SKKanGAS, kanamycin growth, BacTiter-Glo, 6 h. inhibition, % at 7.5 µM. 300,000 compounds, 1.3% hits;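 active = mean replicate score, as percent of positive control median, at least 50; inconclusive = mean below 50 but one replicate at or above 50; inactive = mean and every replicate below 50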;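 also: strain carries kanamycin resistance gene driven by streptokinase promoter and grows in 40 µg/ml kanamycin; loss of luminescence reflects streptokinase promoter inhibition or plain growth inhibition; 0% = median of DMSO wells and 100% = positive control at its reference dose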
Beta apoptosis: beta cell apoptosis inhibition | INS-1E cytokine-induced death, ATP luminescence, 48 h; percent of positive-control rescue, neutral wells zero | protection from apoptosis, % (no concentration beside the values) | 300,000 compounds, 0.8% hits;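 active = Every replicate reaches about 75%, or at least half do and their mean reaches it too, limit read from the data; inconclusive = At least half of replicates reach the limit but their mean does not; inactive = Under half of replicates reach the limit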;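 also: 0% = cytokine-treated negative control wells and 100% = positive control rescue; higher means more ATP so stronger rescue from cytokine killing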
T cruzi inh: T. cruzi replication inhibition | inhibition, % (concentration not given with the values) | 300,000 compounds, 1.4% hits | T. cruzi beta-gal in NIH3T3, luminescence, 90 h | AID 1885;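 active = mean inhibition across valid replicates above about 55%, limit read from the data; inconclusive = mean below that limit but half or more replicates reach it; inactive = mean below it, under half of replicates reach it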;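 also: signal also drops with host cell toxicity which is not excluded here; 0% = plate median of DMSO wells and 100% = zero luminescence signal; higher percent means less beta-gal luminescence so fewer parasites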
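Material: NIH/3T3 host cells with β-galactosidase reporter T. cruzi; Input: 5,000 host fibroblasts per well; Medium: DMEM, 2% fetal bovine serum; Compound: 50 nL DMSO compound solution per well; Schedule: 3 h host attachment, then at least 90 h co-culture; Detection: luminescent β-galactosidase signal after 60 min lysis.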
* hit, by the source's call; ? = inconclusive; / = no result given. Most compounds without a hit are left out; they make up all but 5.7% or so of the library.

SMILES	Mdm2 MdmX PPI	CSC inhib	Calb FLC	SKKanGAS inh	Beta apoptosis	T cruzi inh
Cc1nn(C)cc1C(C(=O)NC1CCCCC1)N(Cc1ccccc1Cl)C(=O)c1cnccn1 (configuration not stated)	14.0	-12.3	78.3*	-0.4	-4.5	7.4
Cc1csc2c(N3CCN(C(=O)NC(C)(C)C)CC3)ncnc12	25.7	-1.0	-3.9	0.8	2.7	-8.6
O=C(CN1CCN(Cc2ccccc2Cl)CC1)N=Nc1c(O)[nH]c2ccccc12	25.6	24.3	3.1	0.7	5.3	11.9
COc1cc(/C=C/C(=O)c2ccc(F)cc2)cc(OC)c1OC	0.3	8.9	-0.7	-4.0	-19.8	6.6
COc1cccc(NC(=O)CSc2nc3scc(C)c3c(=O)[nH]2)c1	-1.1	9.6	-9.6	16.3	6.9	8.5
CNC(=O)c1sc(N2N=C3/C(=C/c4ccccc4)CCCC3C2c2ccccc2)nc1C (configuration not stated)	34.1	51.0	17.8	39.8	97.9*	40.8
CCc1ccc2oc(-c3cc(N=Cc4cccc(OC)c4O)ccc3O)nc2c1	-153.6	13.5	-19.2	0.4	-4.8	64.2*
Cc1nn(C(C)C(=O)N2CCCCC2)c(=O)c2c1sc1ccccc12 (configuration not stated)	-4.2	-6.5	2.6	-8.8	-7.5	-0.8
COc1ccccc1N=CC=C1OC(C)(C)C(C)(C)O1	-0.3	3.1	10.0	2.9	4.0	58.5*
O=C(CNC(=O)C1COc2ccccc2O1)N/N=C\c1cccc(O)c1 (configuration not stated)	10.4	5.4	7.7	2.6	-0.9	5.6
CCc1cc(-c2n[nH]c(C)c2-c2ccccc2Cl)c(O)cc1OC	9.6	102.5*	86.2*	?	12.7	5.4
Cc1ccc(S(=O)(=O)NCc2ccncc2)cc1C	14.8	-11.3	28.9	-2.3	89.5*	-79.4
Cc1cccc(CCN2C(Nc3ccccc3)=NC[C@@H]2CC(C)C)c1	47.9	25.0	/	/	-2.0	/
Nc1ncn([C@H]2C[C@H](O)[C@@H](CO)O2)c(=O)n1	20.1	7.7	-3.3	1.0	14.1	-17.9
COc1ccccc1CN1CC(C(=O)N(C)CCc2nc3ccc(F)cc3[nH]2)CCC1=O (configuration not stated)	19.2	-7.4	10.2	2.3	-10.4	-0.2
CC(C)(C)C(=O)NCCc1nc2ccccc2n1CC(=O)c1ccc(Cl)cc1	17.1	-19.6	-6.7	1.8	10.2	0.3
CCOP(=O)(OCC)c1nc(-c2cccc3ccccc23)oc1NCc1ccc(OC)cc1	36.4	10.5	-5.4	57.2*	3.0	57.4*
CC(C)(C)NC(=O)c1oc2ccccc2c1COc1ccccc1	8.0	8.4	2.2	-0.5	-3.7	-4.0
O=C(NNC(=O)c1ccccc1O)c1ccc(-c2ccc([N+](=O)[O-])cc2)o1	42.6	-5.2	90.9*	13.3	/	4.6
COC(=O)C1CCN(C(=O)c2cc(-c3ccc(Cl)s3)nc3ccccc23)CC1	40.2	/	/	/	100.8*	/
CCOC(=O)Cc1nn(Cc2nc(-c3ccc(C#N)cc3)cs2)c(=O)c2ccccc12	22.7	6.0	-0.9	-1.8	/	14.4
COc1ccc(OCC(=O)c2c[nH]c3ccccc23)cc1	-64.8	-18.0	7.2	-6.4	-3.2	-14.8
COc1cc(/C=N/NC(=O)c2cccs2)ccc1OCc1ccccc1	-36.4	2.4	21.5	-0.3	6.4	-0.7
COc1ccccc1Cn1nnc2c(=O)[nH]c(C3CCN(C(=O)c4ccccc4Cl)CC3)nc21	33.3	-28.3	-1.0	90.7*	-3.3	1.4
Cc1nn(Cc2ccc(Cl)c(Cl)c2)c(C)c1NC(=O)c1cn(-c2ccccc2)nc1-c1ccccc1	37.5	18.3	4.2	13.9	-13.7	60.7*
SMILES	Mdm2 MdmX PPI	CSC inhib	Calb FLC	SKKanGAS inh	Beta apoptosis	T cruzi inh
COC(=O)c1cccc(OCC(O)Cn2ccnc2)c1 (configuration not stated)	13.3	3.0	-7.8	6.1	-3.1	-4.4
O=C1c2ccccc2C(=O)c2c1cccc2N(CCO)CCO	23.3	4.8	-1.6	9.0	2.3	-13.0
CCOC(=O)c1cc(-c2ccccc2)sc1NC(=O)CC	11.7	6.6	-3.1	-2.1	-4.2	9.7
O=C1CN2C(=Nc3ccc(Cl)cc3C2c2ccccc2)CN1 (configuration not stated)	28.5	6.0	87.5*	3.3	0.0	17.4
COc1ccc(/C=C/C2=CCN(Cc3ccc(OC)cc3)CC2)cc1	13.8	4.4	-25.0	-2.7	62.7	58.0*
N#C/C(C(=O)Nc1ccc(Cl)cc1)=C(/S)Nc1ccccc1	2.4	31.0	23.2	26.1	/	79.0*
Cn1c(C(=O)OC(C(=O)NC(C)(C)C)c2cccnc2)cc2sccc21 (configuration not stated)	4.4	3.0	-53.1	-12.0	-8.9	64.4*
O=c1c2cc(Cl)ccc2nc(-c2ccccc2)n1O	23.7	-5.1	2.5	25.7	-8.0	-4.8
CN(CC(=O)NC(=O)NC(C)(C)C)CC(=O)Nc1ccccc1Cl	-19.9	-0.5	-3.8	12.1	-2.1	1.2
CCc1ccc(CN2CCCC(CNC(=O)c3cc(OC)cc(OC)c3)C2)cc1 (configuration not stated)	7.2	-0.3	-11.9	0.1	/	44.9
NS(=O)(=O)c1ccc(NCc2cc(Cl)ccc2OCc2ccccc2F)cc1	17.8	44.7	24.6	?	6.3	-3.9
Cc1c(CCOC(=O)CC23CC4CC(CC(C4)C2)C3)sc[n+]1Cc1ccccc1	-4.9	45.5	99.8*	3.5	55.8	40.2
COC(=O)c1sc2nc(CSc3ccc(Br)cc3)[nH]c(=O)c2c1C	6.0	19.3	13.4	11.9	-12.2	6.3
CCCOC(=O)c1ccc(Oc2cn[nH]c2-c2ccc(OCC)cc2O)cc1	21.4	-7.2	13.0	77.7*	-0.7	-2.9
Nc1nnc(SCC(=O)OCC(=O)NC2CCCCC2)s1	-10.1	92.4*	10.8	1.6	4.3	-2.8
COc1ccc(NC(=O)CNC(=O)c2nn(-c3ccc(OC)cc3OC)c(=O)c3ccccc23)c(OC)c1	5.9	-41.7	93.0*	3.6	0.2	5.7
O=C(NC(=S)NNC(=O)c1ccccc1O)c1ccc(F)cc1	18.2	10.7	2.9	80.9*	15.9	15.5
CN1CCN(c2ccc([N+](=O)[O-])cc2C(=O)N2CCCCC2)CC1	-40.9	-10.2	0.9	7.2	-7.5	-19.7
COc1cc(/C=C/C(=O)OCC(=O)c2c(N)n(C)c(=O)n(C)c2=O)ccc1O	-4.3	-6.1	-7.5	58.3*	1.0	-23.4

Screening data: PubChem BioAssay, several laboratories
